Reference: ChEMBL document CHEMBL1833906, “Design and evaluation of a novel fluorescent CB2 ligand as probe for receptor visualization in immune cells” (Bioorg Med Chem Lett, 2011)
Calls of active or inactive are those of the source. No cut-off for these calls is given here.

Key:
[1] = molecular target: Cannabinoid receptor 2 (Mus musculus) (UniProt P47936); test: Binding affinity to cannabinoid CB2 receptor in non transfected BALB/c mouse CD4+ T cells at 0.1 uM after 30 mins using […] by confocal microscopic analysis; type: cell-based; settings: T-cell
[2] = molecular target: T1, 5-hydroxytryptamine receptor 2C (Homo sapiens) (UniProt P28335); test: Displacement of [3H]-mesulergine from 5HT2C receptor at 10 uM
T1 sequence (whole entry): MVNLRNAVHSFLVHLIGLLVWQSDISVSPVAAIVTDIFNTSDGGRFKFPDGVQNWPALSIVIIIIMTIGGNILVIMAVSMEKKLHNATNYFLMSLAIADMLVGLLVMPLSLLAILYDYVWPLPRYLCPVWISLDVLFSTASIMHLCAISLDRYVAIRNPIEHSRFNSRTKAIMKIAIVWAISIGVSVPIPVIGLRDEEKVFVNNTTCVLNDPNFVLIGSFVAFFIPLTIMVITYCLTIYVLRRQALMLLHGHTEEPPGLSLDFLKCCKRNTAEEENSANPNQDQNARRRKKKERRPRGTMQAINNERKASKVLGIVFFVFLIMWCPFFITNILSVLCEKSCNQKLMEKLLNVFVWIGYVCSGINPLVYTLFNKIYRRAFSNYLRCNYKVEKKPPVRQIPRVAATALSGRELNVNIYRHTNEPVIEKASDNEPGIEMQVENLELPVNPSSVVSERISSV
Procedure, shortened: (§1)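 Single-point competitive radioligand binding screen at 10 µM test concentration, measured as % inhibition of radioligand binding. Radioligands: [3H]CP55940 for CB1, [3H]ketanserin for 5-HT2A, [3H]mesulergine for 5-HT2C. Run by the NIMH Psychoactive Drug Screening Program.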

[3] = molecular target: Cannabinoid receptor 2 (Mus musculus) (UniProt P47936); test: Binding affinity to cannabinoid CB2 receptor in mouse B lymphocytes at 5 uM after 30 mins using PE-conjugated anti-B220 antibody staining by flow cytometric analysis in presence of GW842166X; type: cell-based
Procedure, shortened: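 Mouse lung mononuclear cells, prepared by collagenase digestion, were first preincubated on ice for 5 min with the CB2 agonist GW842166X at 100 µM. They were then stained with PE-conjugated anti-B220 antibody and NBD-labelled probe at 5 µM on ice for 30 min, and analysed by flow cytometry.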

[4] = molecular target: Cannabinoid receptor 1 (Homo sapiens) (UniProt P21554); test: Displacement of [3H]-CP55940 from cannabinoid CB1 receptor at 10 uM; procedure, shortened: as §1
[5] = molecular target: 5-hydroxytryptamine receptor 2A (Homo sapiens) (UniProt P28223); test: Displacement of [3H]-[…] from 5HT2A receptor at 10 uM; procedure, shortened: as §1
[6] = molecular target: Cannabinoid receptor 2 (Homo sapiens, UniProt P34972); test: Displacement of [3H]-CP55940 from human recombinant cannabinoid CB2 receptor expressed in CHO-K1 cells; type: cell-based
[7] = molecular target: Cannabinoid receptor 2 (Mus musculus) (UniProt P47936); test: Binding affinity to cannabinoid CB2 receptor in non transfected BALB/c mouse CD4+ T cells at 5 uM after 30 mins […] by confocal microscopic analysis; type: cell-based; settings: T-cell
[8] = molecular target: Cannabinoid receptor 2 (Mus musculus) (UniProt P47936); test: Binding affinity to cannabinoid CB2 receptor in mouse B lymphocytes at 5 uM after 30 mins using PE-conjugated anti-B220 antibody staining by flow cytometric analysis; type: cell-based
Procedure, shortened: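 Lung mononuclear cells from mice were prepared by collagenase digestion of lung tissue. They were stained with PE-conjugated anti-B220 antibody and NBD-labelled probe at 5 µM on ice for 30 min, then analysed by flow cytometry.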

[9] = molecular target: Cannabinoid receptor 2 (Mus musculus) (UniProt P47936); test: Binding affinity to cannabinoid CB2 receptor in non transfected BALB/c mouse CD4+ T cells after 30 mins […] by confocal microscopic analysis in presence of CB2 receptor agonist GW842166X; type: cell-based; settings: T-cell
[10] = molecular target: Cannabinoid receptor 2 (Mus musculus) (UniProt P47936); test: Binding affinity to cannabinoid CB2 receptor in non transfected BALB/c mouse CD4+ T cells at 1 uM after 30 mins using PE-conjugated […] antibody staining by confocal microscopic analysis; type: cell-based; settings: T-cell
Procedure, shortened: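 T cells were purified from peripheral lymph nodes of BALB/c mice and stained with PE-conjugated anti-CD4 antibody plus NBD-labelled probe at 0.1, 1.0 or 5 µM. Incubation on ice for 30 min is stated for the 5 µM condition. CD4+ cells were imaged by confocal microscopy (x40).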

Sequence of Cannabinoid receptor 2 (Mus musculus) (P47936 whole entry): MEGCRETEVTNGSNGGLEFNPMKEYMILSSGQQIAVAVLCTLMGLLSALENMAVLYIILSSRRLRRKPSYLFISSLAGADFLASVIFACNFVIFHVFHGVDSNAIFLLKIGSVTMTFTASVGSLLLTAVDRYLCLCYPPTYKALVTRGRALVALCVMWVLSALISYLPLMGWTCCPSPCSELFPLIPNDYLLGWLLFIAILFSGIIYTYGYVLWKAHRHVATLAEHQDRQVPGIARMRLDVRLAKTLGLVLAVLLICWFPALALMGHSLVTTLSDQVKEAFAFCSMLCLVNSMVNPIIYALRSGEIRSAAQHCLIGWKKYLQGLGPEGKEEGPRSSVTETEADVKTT
Sequence of Cannabinoid receptor 1 (Homo sapiens) (P21554 whole entry): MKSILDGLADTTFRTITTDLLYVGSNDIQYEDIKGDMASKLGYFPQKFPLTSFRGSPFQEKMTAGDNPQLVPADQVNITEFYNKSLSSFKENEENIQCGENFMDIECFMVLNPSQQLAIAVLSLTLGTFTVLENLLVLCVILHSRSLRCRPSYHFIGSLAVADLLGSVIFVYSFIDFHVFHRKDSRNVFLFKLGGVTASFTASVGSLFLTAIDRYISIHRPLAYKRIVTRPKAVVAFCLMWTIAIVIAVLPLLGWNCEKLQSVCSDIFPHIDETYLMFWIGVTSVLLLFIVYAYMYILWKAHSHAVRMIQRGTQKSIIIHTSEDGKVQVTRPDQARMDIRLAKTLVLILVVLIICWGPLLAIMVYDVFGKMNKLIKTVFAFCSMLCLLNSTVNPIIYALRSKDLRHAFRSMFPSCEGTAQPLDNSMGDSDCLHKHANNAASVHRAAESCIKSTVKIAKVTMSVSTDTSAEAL
Sequence of 5-hydroxytryptamine receptor 2A (Homo sapiens) (P28223 whole entry): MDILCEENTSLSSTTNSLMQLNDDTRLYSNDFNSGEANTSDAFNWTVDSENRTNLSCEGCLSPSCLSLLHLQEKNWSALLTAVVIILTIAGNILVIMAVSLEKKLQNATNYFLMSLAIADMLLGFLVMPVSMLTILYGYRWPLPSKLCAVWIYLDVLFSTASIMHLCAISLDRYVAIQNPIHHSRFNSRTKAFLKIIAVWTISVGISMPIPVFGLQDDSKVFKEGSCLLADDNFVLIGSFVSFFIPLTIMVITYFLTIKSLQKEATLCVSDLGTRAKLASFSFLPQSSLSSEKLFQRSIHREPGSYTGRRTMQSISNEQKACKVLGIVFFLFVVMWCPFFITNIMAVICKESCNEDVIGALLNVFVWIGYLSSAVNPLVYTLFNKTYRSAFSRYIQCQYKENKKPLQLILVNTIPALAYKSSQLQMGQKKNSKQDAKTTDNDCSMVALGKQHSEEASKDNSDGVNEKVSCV
Sequence of Cannabinoid receptor 2 (P34972 whole entry): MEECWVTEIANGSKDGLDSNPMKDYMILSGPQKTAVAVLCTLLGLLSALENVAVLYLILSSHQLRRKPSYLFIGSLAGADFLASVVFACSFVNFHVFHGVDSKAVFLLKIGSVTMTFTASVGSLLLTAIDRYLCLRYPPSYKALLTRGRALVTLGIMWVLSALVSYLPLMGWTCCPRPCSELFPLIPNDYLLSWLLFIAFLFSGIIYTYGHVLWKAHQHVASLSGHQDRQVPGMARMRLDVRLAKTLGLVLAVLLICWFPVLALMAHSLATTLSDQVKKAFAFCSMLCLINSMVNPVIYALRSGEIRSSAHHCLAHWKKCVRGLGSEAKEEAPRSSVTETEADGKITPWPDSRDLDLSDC

CCCCCN1C(=O)/C(=N\NC(=O)CN(C)c2ccc([N+](=O)[O-])c3nonc23)c2ccc(OC)cc21
Activity [1]: inactive
inhibition [2]: < 40%
Activity [3]: inactive
inhibition [4]: < 40%
inhibition [5]: < 40%
Ki [6]: 0.387 µM
Activity [7]: Active
Activity [8]: Active
Activity [9]: inactive
Activity [10]: inactive
